Fewer inactive variants are shown than the library holds.
B1: tRNA (parent)
chain: GUUCCGUUGGCGUAAUGGUAACGCGUCUCCCUCCUAAGGAGAAGACUGCGGGUUCGAGUCCCGUACGGAACG

Variants of: B1
Assay: yeast fitness relative to wild type (ratio to wild type); higher = fitter; tRNA-Arg(CCU), competitive growth, 37 C, YPD
How it was run: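 Genotype frequency changes were the basis for Darwinian fitness relative to wild type. The frequencies came from 100-nucleotide paired-end sequencing of gene amplicons from the start population and each end population of pooled yeast strains with tRNA-Arg(CCU) gene variants at the native locus. Competition ran in YPD at 37°C for 24 hours in six replicates, genotypes needed ≥ 100 starting reads, and estimates < 0.5 were set to 0.5.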

Variant	yeast fitness
GUUCCGUUGGCGUAAUGGUAACGUGUCUCCCUCCUAUGGAGAAGACUGCGGGUUCGAGUCCCCUACGGAACG [C24U A37U G63C]	≤ 0.5
GUUCCGUUGGCGUAAUGGUAACGUGUCUCCCUCCUAAGGCGAAGACUGCGGGUUCGAGUCCCGUACGGAACG [C24U A40C]	0.806
GUUCCGUUGGCGUAAUGGUAACGUGUCUCCCUCCUAAGGGGAAGAAUGCGGGUUCGAGUCCCGUACGGAACG [C24U A40G C46A]	0.723
GUUCCGUUGGCGUAAUGGUAACGUGUCUCCCUCCUAAGGGGAAGACUGCGGGUUCGACUCCCGUACGGAACG [C24U A40G G58C]	0.579
GUUCCGUUGGCGUAAUGGUAACGUGUCUCCCUCCUAAGGUGAAGACUGCGGGUUCGAGUCCCGUACGGAACG [C24U A40U]	0.78
GUUCCGUUGGCGUAAUGGUAACGUGUCUCCCUCCUAAGGUGAAGACUGCGGGUUUGAGACCCGUACGGAACG [C24U A40U C55U U59A]	0.548
GUUCCGUUGGCGUAAUGGUAACGUGUCUCCCUCCUAAGGAGCAGAAUGCGGGUACGAGUCCCGUACGGAACG [C24U A42C C46A U54A]	≤ 0.5
GUUCCGUUGGCGUAAUGGUAACGUGUCUCCCUCCUAAGGAGGAGACUGCGGGUUCGAGUCCCGUACGGAACG [C24U A42G]	0.956
GUUCCGUUGGCGUAAUGGUAACGUGUCUCCCUCCUAAGGAGGAGACUGCGGGUUCGAGUCCCGUACGGACCG [C24U A42G A70C]	0.642
GUUCCGUUGGCGUAAUGGUAACGUGUCUCCCUCCUAAGGAGUAGACUGCGGGUUCGAGUCCCGUACGGAACG [C24U A42U]	0.875
GUUCCGUUGGCGUAAUGGUAACGUGUCUCCCUCCUAAGGAGUCGACUGCGGGUUCGAGUCCCGUACGGAACG [C24U A42U A43C]	0.889
GUUCCGUUGGCGUAAUGGUAACGUGUCUCCCUCCUAAGGAGUUGACUGCGGGUUCGAGUCCCGUACGGAACG [C24U A42U A43U]	1.02
GUUCCGUUGGCGUAAUGGUAACGUGUCUCCCUCCUAAGGAGUAGACUGCGGAUUCGAGUCCCGUACGGAACG [C24U A42U G52A]	0.563
GUUCCGUUGGCGUAAUGGUAACGUGUCUCCCUCCUAAGGAGUAGACUGCGGCUUCGAGUCCCAUACGGAACG [C24U A42U G52C G63A]	≤ 0.5
GUUCCGUUGGCGUAAUGGUAACGUGUCUCCCUCCUAAGGAGUAGACUGCGGGUUCGAGUCCCGUACAGAACG [C24U A42U G67A]	0.567
GUUCCGUUGGCGUAAUGGUAACGUGUCUCCCUCCUAAGGAGACGACUGCGGGUUCGCGUCCCGUACGGAACG [C24U A43C A57C]	≤ 0.5
GUUCCGUUGGCGUAAUGGUAACGUGUCUCCCUCCUAAGGAGACGACUGUGUGUUCGAGUCCCGUACGGAACG [C24U A43C C49U G51U]	≤ 0.5
GUUCCGUUGGCGUAAUGGUAACGUGUCUCCCUCCUAAGGAGACGACUGCGGGUUCGAGUACCGUACGGAACG [C24U A43C C60A]	≤ 0.5
GUUCCGUUGGCGUAAUGGUAACGUGUCUCCCUCCUAAGGAGAGGACUGCGGGUUCGAGUCCCGUACGGUACG [C24U A43G A69U]	0.819

Variant	yeast fitness
GUUCCGUUGGCGUAAUGGUAACGUGUCUCCCUCCUAAGGAGAUGACUGCGGGUUCGAGUCCCGUACGGAACG [C24U A43U]	1.01
GUUCCGUUGGCGUAAUGGUAACGUGUCUCCCUCCUAAGGAGAUGACUGCGGGUUGGAGUCCCGUACGGAACG [C24U A43U C55G]	0.588
GUUCCGUUGGCGUAAUGGUAACGUGUCUCCCUCCUAAGGAGAUGACUGCGGGUUCGAGUCCCGUAUGGAACG [C24U A43U C66U]	0.801
GUUCCGUUGGCGUAAUGGUAACGUGUCUCCCUCCUAAGGAGAUGACCGCGGGUUCGAGUCCCGUACGGAACG [C24U A43U U47C]	0.794
GUUCCGUUGGCGUAAUGGUAACGUGUCUCCCUCCUAAGGAGAUGACGGCGGGUUCGAGUCCCGUACAGAACG [C24U A43U U47G G67A]	0.53
GUUCCGUUGGCGUAAUGGUAACGUGUCUCCCUCCUAAGGAGAUGACGGCGGGCUCGAGUCCCGUACGGAACG [C24U A43U U47G U53C]	≤ 0.5
GUUCCGUUGGCGUAAUGGUAACGUGUCUCCCUCCUAAGGAGAAGCCUGCGGGUUCGAGUCGCGUACGGAACG [C24U A45C C61G]	≤ 0.5
GUUCCGUUGGCGUAAUGGUAACGUGUCUCCCUCCUAAGGAGAAGGCUGCGGGUUCGGGUCCCGUACGGAACG [C24U A45G A57G]	0.787
GUUCCGUUGGCGUAAUGGUAACGUGUCUCCCUCCUAAGGAGAAGGCUGCGGGUUCGAGUCCCGUGCGGAACG [C24U A45G A65G]	0.757
GUUCCGUUGGCGUAAUGGUAACGUGUCUCCCUCCUAAGGAGAAGGGUGCGGGUUGGAGUCCCGUACGGAACG [C24U A45G C46G C55G]	0.588
GUUCCGUUGGCGUAAUGGUAACGUGUCUCCCUCCUAAGGAGAAGGCUGCGGGUUCGAGUCCCGUACGCAACG [C24U A45G G68C]	0.641
GUUCCGUUGGCGUAAUGGUAACGUGUCUCCCUCCUAAGGAGAAGUCUGCGGGUUCGAGUCCCGUACGGAACG [C24U A45U]	0.919
GUUCCGUUGGCGUAAUGGUAACGUGUCUCCCUCCUAAGGAGAAGUCUGCGGGUUCGCGUCCCGUACGAAACG [C24U A45U A57C G68A]	≤ 0.5
GUUCCGUUGGCGUAAUGGUAACGUGUCUCCCUCCUAAGGAGAAGUCUGCGGGUUCGAGUCCCGUACGGUACG [C24U A45U A69U]	0.78
GUUCCGUUGGCGUAAUGGUAACGUGUCUCCCUCCUAAGGAGAAGUCUGCGGGUUUGAGUCCCGUACGGAACG [C24U A45U C55U]	0.569
GUUCCGUUGGCGUAAUGGUAACGUGUCUCCCUCCUAAGGAGAAGUCUGCGGGUUUGAGUCCCGUACUGAACG [C24U A45U C55U G67U]	≤ 0.5
GUUCCGUUGGCGUAAUGGUAACGUGUCUCCCUCCUAAGGAGAAGUCUGCGGGUUCGAAUCCCGUACGGAACG [C24U A45U G58A]	0.647
GUUCCGUUGGCGUAAUGGUAACGUGUCUCCCUCCUAAGGAGAAGUCUGCGGGUUCGAAUCCCGUGCGGAACG [C24U A45U G58A A65G]	0.794
GUUCCGUUGGCGUAAUGGUAACGUGUCUCCCUCCUAAGGAGAAGACUGCGGGUUCGCGUCCCGUACGGAACG [C24U A57C]	0.601

Reference: the RNAGym collection of RNA variant scans (doi:10.1126/science.aae0568)
